In ChEMBL document CHEMBL4229525, “Anti-angiogenic and anticancer effects of baicalein derivatives based on transgenic zebrafish model” (Bioorg Med Chem, 2018):

Key:
Danio rerio [1] = species: Danio rerio; assay: Toxicity in 24 to 72 hrs post fertilized zebra fish embryo harboring fli1:EGFP; format: organism-based; conditions: zebrafish, in vivo
Outline: (§1)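 Dechorionated Tg(fli1:EGFP) embryos at 24 hpf, 20 per group, were kept in 1 mL embryo water with compound at 28.5 °C for a further 48 h. Compound was tested at 1, 5, 10, 25, 50, 75, 100, 150 and 200 μM. At 72 hpf, embryos anaesthetised with 0.016% tricaine had their ISVs imaged by fluorescence microscopy, with SU5416 as positive control. Definitions used: LOEC is anti-angiogenic effect in most larvae; LOTC is lowest toxic concentration; LC100 is total embryo lethality. TI = LOTC/LOEC; AI = LC100/LOEC.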

[2] = Antiangiogenic index, ratio of LC100 for 24 to 72 hrs post fertilized zebra fish embryo harboring fli1:EGFP to MEC for antiangiogenic activity in 24 to 72 hrs post fertilized zebra fish embryo harboring fli1:EGFP; format: toxicity, organism-based, Danio rerio; conditions: fli1:EGFP transgenic, zebrafish, in vivo; outline: as §1
[3] = Toxicity index, ratio of MTC for 24 to 72 hrs post fertilized zebra fish embryo harboring fli1:EGFP to MEC for antiangiogenic activity in 24 to 72 hrs post fertilized zebra fish embryo harboring fli1:EGFP; format: organism-based, Danio rerio; conditions: fli1:EGFP transgenic, zebrafish, in vivo; outline: as §1
Danio rerio [4] = species: Danio rerio; assay: Antiangiogenic activity in 24 to 72 hrs post fertilized zebra fish embryo harboring fli1:EGFP after 48 hrs by fluorescence microscopic analysis; format: functional
Outline: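 Tg(fli1:EGFP) zebrafish: 20 dechorionated 24 hpf embryos per group in 1 mL embryo water with compound (1, 5, 10, 25, 50, 75, 100, 150, 200 μM), 28.5 °C for 48 h. Embryos anaesthetised in 0.016% tricaine; ISVs imaged by fluorescence microscopy at 72 hpf and scored for vessel defects and overall morphology. SU5416 positive control.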

A549 [5] = assay: Induction of apoptosis in human A549 cells assessed as early apoptotic cells at 2.5 uM after 48 hrs by Annexin-V-FITC/propidium iodide staining based flow cytometry (reference value: 15.2%); format: functional
Outline: (§2)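 A549 cells were plated at 2 × 10⁵ per well and held at 37 °C, 5% CO₂ for 24 h before compound was added. After treatment, cells were stained with annexin V-FITC plus propidium iodide for 30 min at 25 °C. Quadrants were read by flow cytometry: Q3 early apoptotic, Q2 late apoptotic.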

A549 [6] = assay: Induction of apoptosis in human A549 cells assessed as live cells at 2.5 uM after 48 hrs by Annexin-V-FITC/propidium iodide staining based flow cytometry (reference value: 75.2%); format: functional; outline: as §2
A549 [7] = assay: Induction of apoptosis in human A549 cells assessed as late apoptotic cells at 2.5 uM after 48 hrs by Annexin-V-FITC/propidium iodide staining based flow cytometry (reference value: 4.05%); format: functional; outline: as §2
A549 [8] = assay: Induction of apoptosis in human A549 cells assessed as necrotic cells at 2.5 uM after 48 hrs by Annexin-V-FITC/propidium iodide staining based flow cytometry (reference value: 5.45%); format: functional; outline: as §2

SMILES: CCN1CCN(C(=O)COc2c(OCc3ccccc3)cc3oc(-c4ccccc4)cc(=O)c3c2O)CC1
- LC100 (Danio rerio [1]): Nd(Insoluble)
- MTC (Danio rerio [1]): Nd(Insoluble)

SMILES: O=c1cc(-c2ccccc2)oc2cc(O)c(OCCCO)c(O)c12
- selectivity ratio [2]: 6
- selectivity ratio [3]: 1
- MEC (Danio rerio [4]): 2.5 µM
- LC100 (Danio rerio [1]): 15 µM
- MTC (Danio rerio [1]): 2.5 µM

SMILES: O=C(COc1c(O)cc2oc(-c3ccccc3)cc(=O)c2c1O)N1CCC(O)CC1
- selectivity ratio [2]: 2
- selectivity ratio [3]: 1
- MEC (Danio rerio [4]): 50 µM
- LC100 (Danio rerio [1]): 100 µM
- MTC (Danio rerio [1]): 50 µM

SMILES: O=C(COc1c(OCc2ccccc2)cc2oc(-c3ccccc3)cc(=O)c2c1O)N1CCN(c2ncccn2)CC1
- selectivity ratio [2]: 1.3
- selectivity ratio [3]: 1
- MEC (Danio rerio [4]): 75 µM
- LC100 (Danio rerio [1]): 100 µM
- MTC (Danio rerio [1]): 75 µM

SMILES: O=C(COc1c(O)cc2oc(-c3ccccc3)cc(=O)c2c1O)N1CCN(CCO)CC1
- selectivity ratio [2]: > 2
- selectivity ratio [3]: 1
- MEC (Danio rerio [4]): 100 µM
- LC100 (Danio rerio [1]): > 200 µM
- MTC (Danio rerio [1]): 100 µM

SMILES: O=C(COc1c(OCc2ccccc2)cc2oc(-c3ccccc3)cc(=O)c2c1O)N1CCC(O)CC1
- selectivity ratio [2]: 4
- selectivity ratio [3]: 1
- MEC (Danio rerio [4]): 25 µM
- LC100 (Danio rerio [1]): 100 µM
- MTC (Danio rerio [1]): 25 µM

SMILES: O=C(COc1c(O)cc2oc(-c3ccccc3)cc(=O)c2c1O)NCCO
- selectivity ratio [2]: 1
- selectivity ratio [3]: 1
- MEC (Danio rerio [4]): 200 µM
- LC100 (Danio rerio [1]): 200 µM
- MTC (Danio rerio [1]): 200 µM

SMILES: O=C(COc1c(O)cc2oc(-c3ccccc3)cc(=O)c2c1O)N1CCNCC1
- selectivity ratio [2]: 5
- selectivity ratio [3]: 1.5
- MEC (Danio rerio [4]): 10 µM
- LC100 (Danio rerio [1]): 50 µM
- MTC (Danio rerio [1]): 15 µM

SMILES: O=C(COc1c(OCc2ccccc2)cc2oc(-c3ccccc3)cc(=O)c2c1O)NCCO
- selectivity ratio [2]: 2
- selectivity ratio [3]: 1
- MEC (Danio rerio [4]): 100 µM
- LC100 (Danio rerio [1]): 200 µM
- MTC (Danio rerio [1]): 100 µM

SMILES: O=C(COc1c(OCc2ccccc2)cc2oc(-c3ccccc3)cc(=O)c2c1O)N(CCO)CCO
- selectivity ratio [2]: 2
- selectivity ratio [3]: 1
- MEC (Danio rerio [4]): 100 µM
- LC100 (Danio rerio [1]): 200 µM
- MTC (Danio rerio [1]): 100 µM

SMILES: CC(C)=CCOc1cc2oc(-c3ccccc3)cc(=O)c2c(O)c1O
- selectivity ratio [2]: 2
- selectivity ratio [3]: 1
- MEC (Danio rerio [4]): 50 µM
- LC100 (Danio rerio [1]): 100 µM
- MTC (Danio rerio [1]): 50 µM

SMILES: CN1CCN(C(=O)COc2c(OCc3ccccc3)cc3oc(-c4ccccc4)cc(=O)c3c2O)CC1
- selectivity ratio [2]: 5
- selectivity ratio [3]: 1
- MEC (Danio rerio [4]): 10 µM
- LC100 (Danio rerio [1]): 50 µM
- MTC (Danio rerio [1]): 10 µM

SMILES: O=c1cc(-c2ccccc2)oc2cc(O)c(OCC(O)CO)c(O)c12 (configuration not stated)
- selectivity ratio [2]: 2
- selectivity ratio [3]: 1
- MEC (Danio rerio [4]): 50 µM
- LC100 (Danio rerio [1]): 100 µM
- MTC (Danio rerio [1]): 50 µM

SMILES: O=C(O)c1cc(O)c(O)c(O)c1 [GALLIC ACID]
- Activity (A549 [5]): 32.6%
- Activity (A549 [6]): 39.5%
- Activity (A549 [7]): 20.2%
- Activity (A549 [8]): 6.7%

SMILES: O=c1cc(-c2ccccc2)oc2cc(OCCCO)c(O)c(O)c12
- selectivity ratio [2]: > 2
- selectivity ratio [3]: 1
- MEC (Danio rerio [4]): 100 µM
- LC100 (Danio rerio [1]): > 200 µM
- MTC (Danio rerio [1]): 100 µM

SMILES: O=c1cc(-c2ccccc2)oc2cc(O)c(OCCO)c(O)c12
- selectivity ratio [2]: 10
- selectivity ratio [3]: 2
- MEC (Danio rerio [4]): 5 µM
- LC100 (Danio rerio [1]): 50 µM
- MTC (Danio rerio [1]): 10 µM

SMILES: COc1c(OCCCN(C)CCO)c(O)cc2oc(-c3ccccc3)cc(=O)c12
- selectivity ratio [2]: > 2
- selectivity ratio [3]: 1
- MEC (Danio rerio [4]): 100 µM
- LC100 (Danio rerio [1]): > 200 µM
- MTC (Danio rerio [1]): 100 µM

SMILES: Cc1cc(C)c(/C=C2\C(=O)Nc3ccccc32)[nH]1 [SEMAXANIB]
- selectivity ratio [2]: 5
- selectivity ratio [3]: 1.5
- MEC (Danio rerio [4]): 1 µM
- LC100 (Danio rerio [1]): 5 µM
- MTC (Danio rerio [1]): 1.5 µM

SMILES: O=C(O)COc1c(O)cc2oc(-c3ccccc3)cc(=O)c2c1O
- MEC (Danio rerio [4]): >50 µM
- LC100 (Danio rerio [1]): 50 µM
- MTC (Danio rerio [1]): > 50 µM

SMILES: O=C(COc1c(OCc2ccccc2)cc2oc(-c3ccccc3)cc(=O)c2c1O)N1CCOCC1
- selectivity ratio [2]: 2
- selectivity ratio [3]: 1
- MEC (Danio rerio [4]): 50 µM
- LC100 (Danio rerio [1]): 100 µM
- MTC (Danio rerio [1]): 50 µM

SMILES: O=C(COc1c(OCc2ccccc2)cc2oc(-c3ccccc3)cc(=O)c2c1O)N1CCN(CCO)CC1
- selectivity ratio [2]: 1
- selectivity ratio [3]: 1
- MEC (Danio rerio [4]): 200 µM
- LC100 (Danio rerio [1]): 200 µM
- MTC (Danio rerio [1]): 200 µM

SMILES: O=c1cc(-c2ccccc2)oc2cc(O)c(OCCCCCCO)c(O)c12
- selectivity ratio [2]: 4
- selectivity ratio [3]: 1
- MEC (Danio rerio [4]): 2.5 µM
- LC100 (Danio rerio [1]): 10 µM
- MTC (Danio rerio [1]): 2.5 µM

SMILES: O=C(COc1c(O)cc2oc(-c3ccccc3)cc(=O)c2c1O)N(CCO)CCO
- MEC (Danio rerio [4]): >200 µM
- LC100 (Danio rerio [1]): > 200 µM
- MTC (Danio rerio [1]): > 200 µM

SMILES: O=C(COc1c(OCc2ccccc2)cc2oc(-c3ccccc3)cc(=O)c2c1O)N1CCCC1
- selectivity ratio [2]: > 2
- selectivity ratio [3]: 1
- MEC (Danio rerio [4]): 100 µM
- LC100 (Danio rerio [1]): > 200 µM
- MTC (Danio rerio [1]): 100 µM

SMILES: O=C(O)CCC(=O)OCCOc1c(O)cc2oc(-c3ccccc3)cc(=O)c2c1O
- selectivity ratio [2]: 1.5
- selectivity ratio [3]: > 1.5
- MEC (Danio rerio [4]): 50 µM
- LC100 (Danio rerio [1]): 75 µM
- MTC (Danio rerio [1]): > 75 µM

SMILES: CN(C)CCNC(=O)COc1c(O)cc2oc(-c3ccccc3)cc(=O)c2c1O
- selectivity ratio [2]: > 2
- selectivity ratio [3]: 1
- MEC (Danio rerio [4]): 100 µM
- LC100 (Danio rerio [1]): > 200 µM
- MTC (Danio rerio [1]): 100 µM

SMILES: O=c1cc(-c2ccccc2)oc2cc(O)c(OCCCCO)c(O)c12
- selectivity ratio [2]: 6
- selectivity ratio [3]: 2
- MEC (Danio rerio [4]): 5 µM
- LC100 (Danio rerio [1]): 30 µM
- MTC (Danio rerio [1]): 10 µM

SMILES: O=c1cc(-c2ccccc2)oc2cc(O)c(OCCCCCO)c(O)c12
- selectivity ratio [2]: 5
- selectivity ratio [3]: 1
- MEC (Danio rerio [4]): 1 µM
- LC100 (Danio rerio [1]): 5 µM
- MTC (Danio rerio [1]): 1 µM

SMILES: O=c1cc(-c2ccccc2)oc2cc(O)c(O)c(O)c12 [BAICALEIN]
- selectivity ratio [2]: 2
- selectivity ratio [3]: 1
- MEC (Danio rerio [4]): 0.5 µM
- LC100 (Danio rerio [1]): 1 µM
- MTC (Danio rerio [1]): 0.5 µM

SMILES: O=c1cc(-c2ccccc2)oc2cc(O)c(OCCCCCNCCO)c(O)c12
- selectivity ratio [2]: 4
- selectivity ratio [3]: 2
- MEC (Danio rerio [4]): 25 µM
- LC100 (Danio rerio [1]): 100 µM
- MTC (Danio rerio [1]): 50 µM

SMILES: CN1CCN(C(=O)COc2c(O)cc3oc(-c4ccccc4)cc(=O)c3c2O)CC1
- selectivity ratio [2]: 5
- selectivity ratio [3]: 1.5
- MEC (Danio rerio [4]): 10 µM
- LC100 (Danio rerio [1]): 50 µM
- MTC (Danio rerio [1]): 15 µM

SMILES: CCN(CC)C(=O)COc1c(O)cc2oc(-c3ccccc3)cc(=O)c2c1O
- selectivity ratio [2]: 1
- selectivity ratio [3]: 1
- MEC (Danio rerio [4]): 200 µM
- LC100 (Danio rerio [1]): 200 µM
- MTC (Danio rerio [1]): 200 µM
